Measured values from ChEMBL document CHEMBL1932971, “Synthesis of uriedo and thiouriedo derivatives of peptide conjugated heterocycles - A new class of promising antimicrobials” (2012).
In brackets after ≈: the same amount, converted by molar mass. Peptide text beside a SMILES is read from it. * marks the point of attachment. Piperazinyl(4-(2,3-Cl2Ph)) = Clc1cccc(N2CCN(*)CC2)c1Cl; Thiocarbamoyl(N-4-ClPh) = S=C(Nc1ccc(Cl)cc1)*; Thiocarbamoyl(4-MeOPh) = COc1ccc(NC(=S)*)cc1; X1 = Fc1ccc2c(C3CCN(*)CC3)noc2c1; OcHex = C1CCC(O*)CC1

Key:
Type in all cases: functional
Aspergillus flavus [1] = test: Antifungal activity against Aspergillus flavus after 72 hrs by microdilution method
Aspergillus flavus [2] = test: Ratio of bavistin MIC to compound MIC for Aspergillus flavus after 72 hrs by microdilution method
Xanthomonas oryzae = test: Antibacterial activity against Xanthomonas oryzae at 30 ug/ml after 24 hrs by agar well diffusion method; details: read-out: DIZ
Aspergillus niger [3] = test: Antifungal activity against Aspergillus niger at 30 ug/ml after 72 hrs by agar well diffusion method; details: read-out: DIZ
Method in brief: (§1)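 Fungal well diffusion. Inocula were subcultured in nutrient broth for one day, then spread on solidified medium. Compounds were made as a 1 mg/mL DMSO stock and diluted to 30 µg/mL final. Each 6 mm well got 0.1 mL. Controls were bavistin (reference) and DMSO (negative). Plates stood for 3 days at room temperature. Inhibition zone was measured in mm as the mean of three determinations.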

Staphylococcus aureus = test: Antibacterial activity against coagulase-positive Staphylococcus aureus at 30 ug/ml after 24 hrs by agar well diffusion method; details: read-out: DIZ
Method in brief: (§2)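 Agar well diffusion. Inocula were grown in nutrient broth at 37 °C for 24 h, then subcultured in nutrient broth at room temperature. Compounds were made as a 1 mg/mL DMSO stock and diluted to 30 µg/mL final. Nutrient agar plates were spread-inoculated and 6 mm wells each got 0.1 mL. Controls were amoxicillin (reference) and DMSO (negative). Incubation was 24 h at 37 °C. Inhibition zone was measured in mm as the mean of three determinations.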

Klebsiella pneumoniae = test: Antibacterial activity against Klebsiella pneumoniae at 30 ug/ml after 24 hrs by agar well diffusion method; details: read-out: DIZ; method in brief: as §2
Aspergillus niger [4] = test: Ratio of bavistin MIC to compound MIC for Aspergillus niger after 72 hrs by microdilution method
Fusarium oxysporum [5] = test: Antifungal activity against Fusarium oxysporum at 30 ug/ml after 72 hrs by agar well diffusion method; details: read-out: DIZ; method in brief: as §1
Fusarium oxysporum [6] = test: Ratio of bavistin MIC to compound MIC for Fusarium oxysporum after 72 hrs by microdilution method
Aspergillus niger [7] = test: Antifungal activity against Aspergillus niger after 72 hrs by microdilution method
Aspergillus flavus [8] = test: Antifungal activity against Aspergillus flavus at 30 ug/ml after 72 hrs by agar well diffusion method; details: read-out: DIZ; method in brief: as §1
Escherichia coli = test: Antibacterial activity against Escherichia coli at 30 ug/ml after 24 hrs by agar well diffusion method; details: read-out: DIZ; method in brief: as §2
Fusarium oxysporum [9] = test: Antifungal activity against Fusarium oxysporum after 72 hrs by microdilution method

Row | Compound | MIC (Aspergillus flavus [1]) [µg/mL] | Ratio (Aspergillus flavus [2]) | zone of inhibition at 30 µg/mL (Xanthomonas oryzae) [mm] | zone of inhibition at 30 µg/mL (Aspergillus niger [3]) [mm] | zone of inhibition at 30 µg/mL (Staphylococcus aureus) [mm] | zone of inhibition at 30 µg/mL (Klebsiella pneumoniae) [mm] | Ratio (Aspergillus niger [4]) | zone of inhibition at 30 µg/mL (Fusarium oxysporum [5]) [mm] | Ratio (Fusarium oxysporum [6]) | MIC (Aspergillus niger [7]) [µg/mL] | zone of inhibition at 30 µg/mL (Aspergillus flavus [8]) [mm] | zone of inhibition at 30 µg/mL (Escherichia coli) [mm] | MIC (Fusarium oxysporum [9]) [µg/mL]
1 | CC(C)[C@H](NC(=O)CNC(=O)[C@@H]1CCCN1C(=O)[C@H](Cc1ccccc1)NC(=O)CNC(=O)[C@H](CCC(=O)OC1CCCCC1)NC(=O)CNC(=S)Nc1ccc(Cl)cc1)C(=O)NCC(=O)N[C@H](C(=O)N1CCC[C@H]1C(=O)NCC(=O)N[C@H](C(=O)NCC(=O)N[C@@H](Cc1ccccc1)C(=O)N1CCC[C@H]1C(=O)NCC(=O)N[C@@H](Cc1ccccc1)C(=O)NCC(=O)N[C@@H](Cc1ccccc1)C(=O)N1CCC[C@H]1C(=O)NCC(=O)N[C@H](C(=O)NCC(=O)N[C@H](C(=O)N1CCC[C@H]1C(=O)NCC(=O)N[C@H](C(=O)NCC(=O)N[C@@H](Cc1ccccc1)C(=O)N1CCC[C@H]1C(=O)N1CCN(c2cccc(Cl)c2Cl)CC1)C(C)C)C(C)C)C(C)C)C(C)C)C(C)C ({Thiocarbamoyl(N-4-ClPh)}-GE(OcHex)GFPGVGVPGVGFPGFGFPGVGVPGVGFP-{Piperazinyl(4-(2,3-Cl2Ph))}) | 2.5 (≈ 0.779 µM) | 10 | 16 | 44 | 16 | 18 | 10 | 40 | 10 | 2.5 (≈ 0.779 µM) | 39 | 19 | 3 (≈ 0.935 µM)
2 | COc1ccc(NC(=S)NCC(=O)N[C@@H](CCC(=O)OC2CCCCC2)C(=O)NCC(=O)N[C@@H](Cc2ccccc2)C(=O)N2CCC[C@H]2C(=O)NCC(=O)N[C@H](C(=O)NCC(=O)N[C@H](C(=O)N2CCC[C@H]2C(=O)NCC(=O)N[C@H](C(=O)NCC(=O)N[C@H](C(=O)N2CCC[C@H]2C(=O)NCC(=O)N[C@H](C(=O)NCC(=O)N[C@H](C(=O)N2CCC[C@H]2C(=O)NCC(=O)N[C@@H](Cc2ccccc2)C(=O)NCC(=O)N[C@@H](Cc2ccccc2)C(=O)N2CCC[C@H]2C(=O)NCC(=O)N[C@@H](Cc2ccccc2)C(=O)NCC(=O)N[C@@H](Cc2ccccc2)C(=O)N2CCC[C@H]2C(=O)N2CCC(c3noc4cc(F)ccc34)CC2)C(C)C)C(C)C)C(C)C)C(C)C)C(C)C)C(C)C)cc1 ({Thiocarbamoyl(4-MeOPh)}-GE(OcHex)GFPGVGVPGVGVPGVGVPGFGFPGFGFP-X1) | 2 (≈ 0.626 µM) | 10 | 14 | 43 | 15 | 16 | 10 | 39 | 10 | 2 (≈ 0.626 µM) | 38 | 17 | 2 (≈ 0.626 µM)
